Compound activity deposited in PubChem by several laboratories.
STAT3 inh: reduces IL-6 driven STAT3 reporter signal; U3A cells, IL-6 STAT3-luciferase reporter, luminescence; host cell line lacks STAT1; inhibition, % at 5.5 µM; 0.89% of 190,000 active; AID 862;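 active = inhibition above the mean inhibition across all screened compounds plus 3 SD, cut at about 44% in these data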
STAT1 inh: reduces IFN-gamma driven STAT1 reporter signal; AID 920; 0.35% of 200,000 active; NIH 3T3 STAT1-luciferase reporter, luminescence; inhibition, % at 5.5 µM;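 active = inhibition above a set limit, the mean inhibition across all tested compounds plus 3 SD, cut at about 34% in these data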
PERK inhibitor: human PERK inhibition, primary cell-based screen | CHO PERK-DD fusion, SEAP luminescence translation reporter | 0.17% of 220,000 active | inhibition, % at 5.6 µM | Q9NZJ5 | AID 1416;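 active = inhibition above the mean inhibition of all tested compounds plus 3 SD, set separately per screening campaign, cut at about 2.9% in these data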;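 note: PERK kinase domain activated by AP20187 dimerizer at 100 nM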
Target sequence (Q9NZJ5 whole entry, looked up, the tested form may be a part): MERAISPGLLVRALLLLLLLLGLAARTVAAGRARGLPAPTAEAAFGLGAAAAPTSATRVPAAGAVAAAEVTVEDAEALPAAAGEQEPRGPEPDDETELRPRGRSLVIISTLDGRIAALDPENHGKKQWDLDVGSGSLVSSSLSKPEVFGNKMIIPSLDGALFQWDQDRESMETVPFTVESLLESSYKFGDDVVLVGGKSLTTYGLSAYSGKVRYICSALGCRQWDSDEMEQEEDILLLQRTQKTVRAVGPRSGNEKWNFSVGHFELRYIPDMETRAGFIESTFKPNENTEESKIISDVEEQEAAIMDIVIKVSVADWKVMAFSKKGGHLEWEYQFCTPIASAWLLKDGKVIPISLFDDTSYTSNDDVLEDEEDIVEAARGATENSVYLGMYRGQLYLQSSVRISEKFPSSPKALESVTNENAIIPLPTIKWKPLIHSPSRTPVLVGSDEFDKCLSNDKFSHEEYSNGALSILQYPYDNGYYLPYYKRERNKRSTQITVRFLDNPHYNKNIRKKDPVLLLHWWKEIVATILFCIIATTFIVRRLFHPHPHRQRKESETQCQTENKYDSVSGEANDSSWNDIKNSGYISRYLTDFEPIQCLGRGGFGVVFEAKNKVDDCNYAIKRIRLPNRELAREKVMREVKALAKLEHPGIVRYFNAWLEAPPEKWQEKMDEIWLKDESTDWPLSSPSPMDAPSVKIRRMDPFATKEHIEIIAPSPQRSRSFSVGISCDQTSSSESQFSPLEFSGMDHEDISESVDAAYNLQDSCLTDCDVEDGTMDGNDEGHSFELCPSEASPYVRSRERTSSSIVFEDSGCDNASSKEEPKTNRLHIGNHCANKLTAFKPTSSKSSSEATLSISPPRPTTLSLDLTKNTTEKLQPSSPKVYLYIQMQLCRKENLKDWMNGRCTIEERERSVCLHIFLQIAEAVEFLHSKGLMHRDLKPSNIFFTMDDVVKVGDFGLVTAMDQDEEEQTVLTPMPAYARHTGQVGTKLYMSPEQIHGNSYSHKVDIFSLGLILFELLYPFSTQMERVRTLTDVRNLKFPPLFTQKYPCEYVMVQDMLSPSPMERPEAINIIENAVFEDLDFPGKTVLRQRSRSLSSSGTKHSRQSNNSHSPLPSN
Platelet DG rel: platelet dense granule release activity | 0.22% of 300,000 active | inhibition, %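 (compounds screened at 7.5 µM in platelet-rich plasma)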 | AID 1663 | human platelet-rich plasma, SFLLRN dense granule ATP release, luminescence;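 active = mean replicate score, as percent of positive control, at or above 50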
STAT3 act-1: increases IL-6 driven STAT3 reporter signal | 0.91% of 190,000 active | U3A cells, IL-6 STAT3-luciferase reporter, luminescence; 100% = signal with IL-6 EC80 alone | activation (% of control), % at 5.6 µM | AID 871;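 active = activation above the screen-wide mean of compound activation plus 3 SD, cut at about 130% in these data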
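Detection: reporter luminescence signal / Assay system: STAT1-lacking human U3A cells, STAT3 luciferase reporter / Incubation: compound pre-incubation 1 h before IL-6, then 6 h stimulation at 37 °C / Control set: IL-6-only high control / Read-out: % activation relative to IL-6 control / Probe or stimulus: Interleukin-6, 33 ng/mL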
STAT3 act-2: confirmation of STAT3 signaling activators | potentiation (% of control), % at 5.7 µM | 64% of 1,200 active | U3A STAT3-luciferase reporter, IL-6 potentiation, luminescence; U3A cells lack STAT1; 100 means same as IL-6 alone | shares compounds with STAT3 act-1;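 active = percent activation of the STAT3 luciferase reporter above a set limit taken from the earlier primary screen, cut at about 130% in these data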
NFkB act 2: activates NF-kappaB, counter-screen to STAT3 activators. human cells, NF-kappaB reporter activation. activation (% of control), % at 5.7 µM. shares compounds with STAT3 act-1. 11% of 1,200 active; in the data active = activation above about 120%;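 note: reporter induced by TNF-alpha stimulation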
STAT1 act STAT3c: STAT1 activation in STAT3 activator counter-screen | AID 1318 | activation (% of control), % at 5.7 µM | shares compounds with STAT3 act-1 | 13% of 1,200 active | NIH 3T3 STAT1-luciferase reporter, IFN-gamma, luminescence;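 active = activation above the solvent-only control well mean plus 3 SD, set per screening run, cut at about 120% in these data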
Of the large screens only hits and unclear results are named; the others gave an inactive call (follow-up assays come after a bar, where shown). Only some compounds are listed: those with a hit (about 1.4% of all), similar ones and a draw of the others.

O=[N+]([O-])c1cccc(C(=Nc2ccc(Cl)cc2)NO)c1	STAT3 act-1 148 | STAT3 act-2 139 | NFkB act 2 inactive | STAT1 act STAT3c inactive
Cn1c(N/N=C/c2c[nH]c3ccccc23)nc2ccccc21	none
Cn1c(C(=O)Nc2ccccc2)cc2sccc21	STAT3 act-1 163 | STAT3 act-2 144 | NFkB act 2 123 | STAT1 act STAT3c 134
Fc1ccc(/C=C\c2nccc3c2[nH]c2ccccc23)cc1	STAT3 act-1 138 | STAT3 act-2 148 | NFkB act 2 inactive | STAT1 act STAT3c inactive
N#Cc1c(C(F)(F)F)cc(-c2ccccc2)nc1SCCN1CCOCC1	STAT3 act-1 152 | STAT3 act-2 146 | NFkB act 2 inactive | STAT1 act STAT3c inactive
CC1(C)CC(=O)C(C(c2ccc(Br)cc2)C2C(=O)CC(C)(C)CC2=O)C(=O)C1	none (no result: STAT3 inh, STAT1 inh, PERK inhibitor, STAT3 act-1)
O=C(c1cnccn1)N1CCc2c([nH]c3ccccc23)C1c1cccc(Cl)c1 (stereo not drawn)	none
Cc1ccc(-n2c(C)nc3oc4ccccc4c(=O)c3c2=O)cc1	STAT3 act-1 149 | STAT3 act-2 159 | NFkB act 2 122 | STAT1 act STAT3c 135
COC(=O)c1ccc(NC(=O)c2ccc3nccnc3c2)cc1	none (no result: STAT3 inh, STAT1 inh, PERK inhibitor, STAT3 act-1)
CCCCn1c2ccccc2c2nnc(SCC(=O)NC3=NN=C(c4ccccc4)CS3)nc21	STAT3 act-1 136 | STAT3 act-2 inactive | NFkB act 2 inactive | STAT1 act STAT3c inactive
Cc1[nH]c2ccccc2c1C1(O)C(=O)N(Cc2ccc3c(c2)OCO3)c2ccccc21 (stereo not drawn)	STAT3 act-1 137 | STAT3 act-2 134 | NFkB act 2 inactive | STAT1 act STAT3c inactive
CCN(CC)CCN(Cc1cc2ccc(C)cc2[nH]c1=O)C(=O)Nc1ccc(Cl)cc1	none
CCOC(=O)C(=O)Nc1cccc(C(=O)OCC)c1	none
COc1ccc(Cl)cc1-c1nc(-c2ccc(Br)o2)no1	STAT3 act-1 174 | STAT3 act-2 160 | NFkB act 2 inactive | STAT1 act STAT3c inactive
COc1cc(=O)n(C)c2c(OCC3OC(C)(C)OC3(C)C)cccc12 (stereo not drawn)	none
CCOCCCNC(=S)N1CCC(NC(=O)C23CC4CC(CC(C4)C2)C3)CC1	none
CC(C)NC(=O)NC(=O)COC(=O)/C=C/c1ccccc1[N+](=O)[O-]	STAT3 act-1 147 | STAT3 act-2 159 | NFkB act 2 inactive | STAT1 act STAT3c inactive
O=C(CN1CC(=O)Oc2ccccc21)OCC(=O)c1cccc(Br)c1	none
CN1C(=S)N2CCCN2C1c1ccccc1 (stereo not drawn)	none (no result: STAT3 inh, STAT1 inh, STAT3 act-1)
O=C(Nc1ccccn1)C1COc2ccccc2O1 (stereo not drawn)	none
COC(=O)c1sccc1NC(=O)c1ccc(Br)s1	STAT3 act-1 150 | STAT3 act-2 146 | NFkB act 2 inactive | STAT1 act STAT3c inactive
CCn1c(C(=O)Nc2ccsc2C(=O)OC)cc2sc(Cl)cc21	STAT3 act-1 165 | STAT3 act-2 138 | NFkB act 2 inactive | STAT1 act STAT3c inactive
CSc1nnc2c3ccccc3c3ccccc3c2n1	STAT3 act-1 162 | STAT3 act-2 147 | NFkB act 2 inactive | STAT1 act STAT3c inactive
COC(=O)c1sc(NC(=O)c2cc3c(s2)CCCC3)nc1C	none
Nc1ccc(Cc2nc3cc4ccccc4cc3[nH]2)cc1	STAT3 act-1 136 | STAT3 act-2 143 | NFkB act 2 inactive | STAT1 act STAT3c 130
N#Cc1ccc(OCC(=O)Nc2ccccc2NS(=O)(=O)c2cccs2)cc1	none
COc1ccc(C(=O)N2CCCC(Nc3ccc(F)cc3)C2)c(OC)c1 (stereo not drawn)	none (no result: STAT3 inh, STAT1 inh, PERK inhibitor, STAT3 act-1)
COc1ccc(NC(=S)Nc2ccc(S(N)(=O)=O)cc2)c(OC)c1	STAT3 act-1 136 | STAT3 act-2 inactive | NFkB act 2 inactive | STAT1 act STAT3c inactive
CCOC(=O)C(C(=O)Nc1cccc(C)n1)C1CCCCC1 (stereo not drawn)	none
O=C(Nc1nc2ccccc2[nH]1)c1cccc([N+](=O)[O-])c1	none
COC(=O)c1c(NC(=O)CN2CCN(c3ccccc3OC)CC2)c2cc(C)ccc2n1C	STAT3 act-1 143 | STAT3 act-2 135 | NFkB act 2 inactive | STAT1 act STAT3c inactive
O=C1OCC2=C1C(c1ccc(F)cc1)c1cc3c(cc1N2)OCO3 (stereo not drawn)	STAT3 act-1 136 (no result: Platelet DG rel) | STAT3 act-2 inactive | NFkB act 2 153 | STAT1 act STAT3c inactive
COc1cc(NC(=O)CSc2nc(C)c(C)c(C)n2)cc(OC)c1	none
COc1ccccc1/C(O)=C(\C#N)c1nc2ccccc2[nH]1	none
COC(=O)c1c(NC(=O)c2ccc(Br)s2)sc2c1CCC2	STAT3 act-1 137 | STAT3 act-2 inactive | NFkB act 2 inactive | STAT1 act STAT3c inactive
CCCc1cc(=O)oc2cc(C)cc(OCC(=O)N3CCC(C(N)=O)CC3)c12	none (no result: STAT3 inh, STAT1 inh, PERK inhibitor, STAT3 act-1)
CCOC(=O)C1=NN(c2ccccc2)C(c2ccccc2)CC1=O (stereo not drawn)	STAT3 act-1 138 | STAT3 act-2 inactive | NFkB act 2 inactive | STAT1 act STAT3c inactive
O=C(NCc1ccco1)c1ccc2c(c1)OCCO2	none (no result: STAT3 inh, STAT1 inh, PERK inhibitor, STAT3 act-1)
COc1ccc(CNC(=O)CCn2nc(C)c3c(C)n(-c4ccccc4)nc3c2=O)c(OC)c1	none (no result: STAT3 inh, STAT1 inh, PERK inhibitor, STAT3 act-1)
Cn1c(O)c(N=NC(=O)CNC(=O)c2ccccc2)c2ccccc21	none (no result: STAT3 inh, STAT1 inh, PERK inhibitor, STAT3 act-1)
Oc1ccccc1-c1nnc(SCCN2CCOCC2)n1Cc1ccccc1	STAT3 act-1 168 | STAT3 act-2 147 | NFkB act 2 inactive | STAT1 act STAT3c inactive
COc1cc2c(cc1OC)C(c1ccc3c(c1)OCO3)C1=C(CC(C)(C)CC1=O)N2 (stereo not drawn)	none
O=C1Cc2ccccc2C(=O)N1CCc1ccccc1	STAT3 act-1 155 | STAT3 act-2 136 | NFkB act 2 inactive | STAT1 act STAT3c inactive
Cc1[nH]c2ccccc2c1C1(O)C(=O)N(C(C)C)c2ccccc21 (stereo not drawn)	STAT3 act-1 137 | STAT3 act-2 inactive | NFkB act 2 inactive | STAT1 act STAT3c inactive
Cc1ccc2cccc(NC(=S)NC(=O)c3ccccc3)c2n1	STAT3 act-1 169 | STAT3 act-2 170 | NFkB act 2 inactive | STAT1 act STAT3c inactive
CCCc1cc2c(=O)c(-c3nc4ccccc4s3)c(COCC(=O)O)oc2cc1O	STAT3 act-1 151 (no result: Platelet DG rel) | STAT3 act-2 146 | NFkB act 2 inactive | STAT1 act STAT3c inactive
